For experiment [1], the target named is T1, Neurotensin receptor type 2 (Rattus norvegicus, UniProt Q63384).
T1 sequence (Q63384 whole entry): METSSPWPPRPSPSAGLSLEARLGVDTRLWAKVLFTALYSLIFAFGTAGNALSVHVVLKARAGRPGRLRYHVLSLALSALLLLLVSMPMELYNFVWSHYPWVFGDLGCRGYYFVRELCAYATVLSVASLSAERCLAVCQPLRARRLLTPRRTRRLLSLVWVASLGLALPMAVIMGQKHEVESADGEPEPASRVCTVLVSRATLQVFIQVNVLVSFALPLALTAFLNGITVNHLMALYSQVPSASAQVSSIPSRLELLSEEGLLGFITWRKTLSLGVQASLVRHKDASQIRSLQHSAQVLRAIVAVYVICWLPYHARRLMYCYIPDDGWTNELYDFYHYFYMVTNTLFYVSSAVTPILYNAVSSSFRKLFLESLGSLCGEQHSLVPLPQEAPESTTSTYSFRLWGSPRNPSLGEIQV
The experiment is described as follows: Displacement of [125I]NT at rat NTS2 overexpressed in CHOK1 cells after 30 mins by gamma counting. The format is cell-based, CHO-K1. In general terms: Displacement assays read how much labelled ligand stays bound in the presence of the test substance.

Experiment [2] deals with T2, Neurotensin receptor type 2 (Rattus norvegicus) (UniProt Q63384).
T2 sequence (whole entry): T1 sequence (Q63384 whole entry)
The experiment is described as follows: Agonist activity at rat NTS2 stably expressed in CHOK1 cells assessed as induction of calcium release by FLIPR assay relative to SR142948a. In kind it is functional, cell-based. To be noted: CHO-K1. A digest of the protocol: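 Rat NTS2 expressed in CHO-k1 cells, plated at 25000/well the day before the assay. Cells were loaded with Calcium 5 dye (1:20 in HBSS, 20 mM HEPES, 2.5 mM probenecid, pH 7.4) for 45 min at 37 °C, then pretreated with 10% DMSO added 1:10. Full-log compound dilutions were read on FLIPR Tetra every second for 100 s. Emax is expressed as % of the full-agonist standard; EC50 from a three-parameter logistic fit; at least three experiments in duplicate.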

The target of experiment [3] is T1, Neurotensin receptor type 2. The experiment is described as follows: Agonist activity at rat NTS2 stably expressed in CHOK1 cells assessed as induction of calcium release by FLIPR assay. In kind it is functional, cell-based, CHO-K1.
For experiment [4], the target named is Neurotensin receptor type 1 (Rattus norvegicus) (UniProt P20789). The experiment is described as follows: Antagonist activity at rat NTS1 stably expressed in CHOK1 cells assessed as inhibition of NT-induced calcium release by FLIPR assay. In kind it is functional, cell-based. The settings on record: CHO-K1. A digest of the protocol: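 Rat NTS1 CHO-k1 cells, plated at 30000/well on the assay day. Cells were loaded with Calcium 5 dye (1:40 in HBSS, 20 mM HEPES, 2.5 mM probenecid, pH 7.4) for 45 min at 37 °C, then preincubated with compound for 15 min. […] Fluorescence (ex 485/em 525 nm) read for 60 s on FlexStation II; three-parameter logistic fit; at least three experiments in duplicate.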
Neurotensin receptor type 1 (Rattus norvegicus), sequence (P20789 whole entry): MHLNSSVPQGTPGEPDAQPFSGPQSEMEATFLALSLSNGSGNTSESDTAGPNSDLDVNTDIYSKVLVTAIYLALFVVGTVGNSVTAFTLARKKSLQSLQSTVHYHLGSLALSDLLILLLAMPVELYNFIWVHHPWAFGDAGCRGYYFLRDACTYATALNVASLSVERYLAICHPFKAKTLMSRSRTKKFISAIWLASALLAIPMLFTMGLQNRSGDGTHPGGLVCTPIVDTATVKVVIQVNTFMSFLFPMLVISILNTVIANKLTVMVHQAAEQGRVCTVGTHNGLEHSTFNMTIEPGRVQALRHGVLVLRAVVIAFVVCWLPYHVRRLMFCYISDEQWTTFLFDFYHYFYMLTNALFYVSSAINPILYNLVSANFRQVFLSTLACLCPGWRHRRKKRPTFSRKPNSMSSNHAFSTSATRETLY

The target of experiment [5] is Neurotensin receptor type 1 (Rattus norvegicus, UniProt P20789). The experiment is described as follows: Agonist activity at rat NTS1 stably expressed in CHOK1 cells assessed as induction of calcium release by FLIPR assay. To be noted: cho-k1. The format is functional, cell-based.
Neurotensin receptor type 1, sequence (P20789 whole entry): as above

For the molecule `CCc1c(C(=O)N[C@H](C(=O)O)C2CCCCC2)nn(-c2ccnc3cc(Cl)ccc23)c1-c1c(OC)cccc1OC`, the Ki (usually the dissociation constant of the complex between target and ligand, obtained from inhibition or displacement) in experiment [1] was found to be 1180 nM. Moreover, the Emax (usually the maximal effect, on the per cent scale that the assay sets) in experiment [2] was determined as 15%. For the same molecule, the EC50 (as a rule, the concentration needed to bring the measured effect to its halfway point) in experiment [3] (read-out: EC50) came to 94 nM. Turning to `COc1cccc(OC)c1-c1cc(C(=O)N[C@H](C(=O)O)C2CCCCC2)nn1-c1cccc2ccccc12`, the Ke in experiment [4] turned out to be 58 nM. Also, the Emax in experiment [2] amounted to 45%. In experiment [1], `COc1cccc(OC)c1-c1cc(C(=O)NC2(C(=O)O)C3CC4CC(C3)CC2C4)nn1-c1ccc(C(=O)N(C)CCCN(C)C)cc1C(C)C` (configuration not stated) displayed an inhibition constant Ki of 6 nM. The Emax in experiment [2] is 100%. Also, the EC50 in experiment [3] (read-out: EC50) was determined as 20 nM.

Take `COc1cccc(OC)c1-c1cc(C(=O)N[C@H](C(=O)O)C2CCCCC2)nn1-c1ccnc2cc(Cl)ccc12`: the Ke in experiment [4] turned out to be 23 nM. Besides, in experiment [2], the maximum response (Emax) was 86%. For `COc1ccc(OC)c(-c2cc(C(=O)N[C@H](C(=O)O)C3CCCCC3)nn2-c2ccnc3cc(Cl)ccc23)c1`, in that order: 1280 nM and 19%. Consider `CC[C@H](C)[C@H](NC(=O)[C@H](Cc1ccc(O)cc1)NC(=O)[C@@H]1CCCN1C(=O)[C@H](CCCN=C(N)N)NC(=O)[C@@H](N)CCCN=C(N)N)C(=O)N[C@@H](CC(C)C)C(=O)O`, for which the 50% effective concentration (EC50) result in experiment [3] (cho-k1) is given as “Not Active”. Consider `COc1ccccc1-c1cc(C(=O)NC2(C(=O)O)CCCCC2)nn1-c1ccnc2cc(Cl)ccc12`, for which the Ke in experiment [4] amounted to 4550 nM. Moreover, in experiment [2], the Emax came out at 35%. For `COc1cccc(OC)c1-c1cc(C(=O)NC2(C(=O)O)CCCCC2)nn1-c1ccnc2cc(Cl)ccc12`, in that order: 157 nM and 78%. The like results for `COc1cccc(OC)c1-c1cc(C(=O)NC2(C(=O)O)C3CC4CC(C3)CC2C4)nn1-c1ccc(F)cc1` (configuration not stated) were, in that order, 191 nM and 34%. For `COc1cccc(OC)c1-c1cc(C(=O)NC2(C(=O)O)CCCC2)nn1-c1ccnc2cc(Cl)ccc12`, in that order: 222 nM and 76%. As to `COc1cccc(OC)c1-c1cc(C(=O)NC2(C(=O)O)CCCCC2)nn1-c1cccc2ccccc12`, the Ke in experiment [4] came to 230 nM. The maximal response (Emax) in experiment [2] is 35%. For `COc1cccc(OC)c1-c1cc(C(=O)N[C@H](C(=O)O)C2CCCCC2)nn1-c1ccc(F)cc1`, in that order: 3340 nM and 22%. On to `COc1cccc(OC)c1-c1cc(C(=O)NC2C3CC4CC(C3)CC2C4)nn1-c1ccnc2cc(Cl)ccc12` (configuration not stated), for which the EC50 entry in experiment [3] (cho-k1) is recorded as “Not Active”. Consider `C[C@@H]1CN([C@H]2CC[C@](C#N)(c3ccc(F)cc3)CC2)CC[C@]1(C(=O)O)c1ccccc1` [LEVOCABASTINE], for which the maximal effect (Emax) in experiment [2] was 16%. Further, the EC50 entry in experiment [5] was “Not Active”. For the molecule `COc1cccc(OC)c1-c1cc(C(=O)NC2(C(=O)O)CCCCC2)nn1-c1ccc(F)cc1`, in experiment [2], the maximal response (Emax) amounted to 15%. Regarding `COc1cccc(OC)c1-c1cc(C(=O)NC2(C(=O)O)C3CC4CC(C3)CC2C4)nn1-c1ccnc2cc(Cl)ccc12` (configuration not stated) [REMINERTANT], the affinity in experiment [1], expressed as Ki, was 62 nM. In addition, the Emax in experiment [2] was 100%. The EC50 in experiment [3] (read-out: EC50) came to 120 nM. Take `COc1ccccc1-c1cc(C(=O)N[C@H](C(=O)O)C2CCCCC2)nn1-c1cccc2ccccc12`: the Ke in experiment [4] came to 1400 nM. In experiment [2], the Emax is 18%. Regarding `COc1cccc(OC)c1-c1cc(C(=O)NC2(C(=O)O)CCCCCC2)nn1-c1ccnc2cc(Cl)ccc12`, the Ke in experiment [4] was determined as 42 nM. In addition, the maximal effect (Emax) in experiment [2] turned out to be 89%.

As to `COc1ccc(-c2cc(C(=O)N[C@H](C(=O)O)C3CCCCC3)nn2-c2ccnc3cc(Cl)ccc23)c(OC)c1`, the Emax in experiment [2] stood at 12%.

For the molecule `COc1ccccc1-c1cc(C(=O)NC2(C(=O)O)CCCCC2)nn1-c1cccc2ccccc12`, in experiment [4], the Ke was 7380 nM. In addition, the maximum response (Emax) in experiment [2] is 18%. For `O=C(N[C@H](C(=O)O)C1CCCCC1)c1cc(-c2c(F)cccc2F)n(-c2ccnc3cc(Cl)ccc23)n1`, the maximal effect (Emax) in experiment [2] came to 15%. For the molecule `COc1ccccc1-c1cc(C(=O)N[C@H](C(=O)O)C2CCCCC2)nn1-c1ccnc2cc(Cl)ccc12`, in experiment [4], the Ke amounted to 1680 nM. Also, in experiment [2], the maximal effect (Emax) is 25%.
